Tests used:
Brain [1] = assay: Toxicity in mouse assessed as effect on copper level in brain per gram of organ at 0.4 mmol/kg, ip qd for 5 days; format: organism-based; details: in vivo, 120 h
Brain [2] = assay: Toxicity in mouse assessed as effect on zinc level in brain per gram of organ at 0.4 mmol/kg, ip qd for 5 days; format: organism-based; details: in vivo, 120 h
Mus musculus = assay: Toxicity in mouse assessed as change in bodyweight at 0.4 mmol/kg, ip qd for 5 days; format: organism-based; details: in vivo, 120 h
Summary of the method: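 Lead-loaded mice were given normal saline vehicle or test agent at 0.4 mmol/kg. Body weights were recorded and compared with the NS group to assess growth.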

Kidney [3] = assay: Detoxification activity against lead-induced toxicity in mouse assessed as reduction lead level in kidney per gram of organ at 0.4 mmol/kg, ip qd for 5 days measured 24 hrs last post dose by synchrotron X-ray fluorescence analysis; format: functional
Summary of the method: (§1)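 Lead-loaded mice were given normal saline vehicle (negative control) or test agent at 0.2, 0.4 or 0.6 mmol/kg. Lead was measured in liver, kidney, left femur and brain and reported as mean ± SD µg Pb/g organ against the NS group.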

Kidney [4] = assay: Toxicity in mouse assessed as effect on iron level in kidney per gram of organ at 0.4 mmol/kg, ip qd for 5 days; format: organism-based; details: in vivo, 120 h
Kidney [5] = assay: Toxicity in mouse assessed as effect on manganese level in kidney per gram of organ at 0.4 mmol/kg, ip qd for 5 days; format: organism-based; details: in vivo, 120 h
Liver [6] = assay: Toxicity in mouse assessed as effect on manganese level in liver per gram of organ at 0.4 mmol/kg, ip qd for 5 days; format: organism-based; details: in vivo, 120 h
Femur = assay: Detoxification activity against lead-induced toxicity in mouse assessed as reduction lead level in femurs per gram of organ at 0.4 mmol/kg, ip qd for 5 days measured 24 hrs last post dose by synchrotron X-ray fluorescence analysis; format: functional; summary of the method: as §1
Kidney [7] = assay: Toxicity in mouse assessed as effect on zinc level in kidney per gram of organ at 0.4 mmol/kg, ip qd for 5 days; format: organism-based; details: in vivo, 120 h
[8] = Detoxification activity against lead-induced toxicity in mouse assessed as reduction lead level in feces at 0.4 mmol/kg, ip qd for 5 days measured 24 hrs last post dose by synchrotron X-ray fluorescence analysis; format: functional
Summary of the method: (§2)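 Lead-loaded mice were given normal saline vehicle, DL-penicillamine or NaDMS (positive controls), or test agent, each at 0.4 mmol/kg; n = 12 per group. Lead was measured in feces and urine and reported as mean ± SD µg Pb/g excrement against the NS group.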

Brain [9] = assay: Toxicity in mouse assessed as effect on manganese level in brain per gram of organ at 0.4 mmol/kg, ip qd for 5 days; format: organism-based; details: in vivo, 120 h
Liver [10] = assay: Detoxification activity against lead-induced toxicity in mouse assessed as reduction lead level in liver per gram of organ at 0.4 mmol/kg, ip qd for 5 days measured 24 hrs last post dose by synchrotron X-ray fluorescence analysis; format: functional; summary of the method: as §1
Brain [11] = assay: Toxicity in mouse assessed as effect on calcium level in brain per gram of organ at 0.4 mmol/kg, ip qd for 5 days; format: organism-based; details: in vivo, 120 h
Brain [12] = assay: Toxicity in mouse assessed as effect on iron level in brain per gram of organ at 0.4 mmol/kg, ip qd for 5 days; format: organism-based; details: in vivo, 120 h
Brain [13] = assay: Detoxification activity against lead-induced toxicity in mouse assessed as reduction lead level in brain per gram of organ at 0.4 mmol/kg, ip qd for 5 days measured 24 hrs last post dose by synchrotron X-ray fluorescence analysis; format: functional; summary of the method: as §1
Liver [14] = assay: Toxicity in mouse assessed as effect on calcium level in liver per gram of organ at 0.4 mmol/kg, ip qd for 5 days; format: organism-based; details: in vivo, 120 h
Liver [15] = assay: Toxicity in mouse assessed as effect on copper level in liver per gram of organ at 0.4 mmol/kg, ip qd for 5 days; format: organism-based; details: in vivo, 120 h
Liver [16] = assay: Toxicity in mouse assessed as effect on zinc level in liver per gram of organ at 0.4 mmol/kg, ip qd for 5 days; format: organism-based; details: in vivo, 120 h
Liver [17] = assay: Toxicity in mouse assessed as effect on iron level in liver per gram of organ at 0.4 mmol/kg, ip qd for 5 days; format: organism-based; details: in vivo, 120 h
Kidney [18] = assay: Toxicity in mouse assessed as effect on calcium level in kidney per gram of organ at 0.4 mmol/kg, ip qd for 5 days; format: organism-based; details: in vivo, 120 h
[19] = Detoxification activity against lead-induced toxicity in mouse assessed as reduction lead level in urine at 0.4 mmol/kg, ip qd for 5 days measured 24 hrs last post dose by synchrotron X-ray fluorescence analysis; format: functional; summary of the method: as §2
Kidney [20] = assay: Toxicity in mouse assessed as effect on copper level in kidney per gram of organ at 0.4 mmol/kg, ip qd for 5 days; format: organism-based; details: in vivo, 120 h
Caco-2 = assay: Efflux ratio of permeability […] in human Caco2 cells at 4 mM up to 120 mins by HPLC analysis; format: ADME, cell-based; details: caco-2, 2 h, 4000 µM
Summary of the method: (§3)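 Permeability measured across Caco-2 cell monolayers.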

[21] = Apparent permeability from basolateral to apical side of human Caco2 cells at 4 mM up to 120 mins by HPLC analysis; format: ADME, cell-based; details: Caco-2; summary of the method: as §3
[22] = Apparent permeability from apical to basolateral side of human Caco2 cells at 4 mM up to 120 mins by HPLC analysis; format: ADME, cell-based; details: Caco-2; summary of the method: as §3

CC1(C)SC(C(=O)O)C(C(=O)N[C@@H](Cc2c[nH]c3ccccc23)C(=O)O)S1 (some centres undefined)
Activity (Brain [1]): 2.39 µg/g
Activity (Brain [2]): 33.04 µg/g
Activity (Mus musculus): 30.8 g
Activity (Kidney [3]): 7.5 µg/g
Activity (Kidney [4]): 93.07 µg/g
Activity (Kidney [5]): 1.4 µg/g
Activity (Liver [6]): 1.4 µg/g
Activity (Femur): 17.66 µg/g
Activity (Kidney [7]): 27.99 µg/g
Activity [8]: 4.14 µg/g
Activity (Brain [9]): 0.78 µg/g
Activity (Liver [10]): 5.59 µg/g
Activity (Brain [11]): 69.35 µg/g
Activity (Brain [12]): 56.94 µg/g
Activity (Brain [13]): 1.21 µg/g
Activity (Liver [14]): 59.69 µg/g
Activity (Liver [15]): 3.76 µg/g
Activity (Liver [16]): 36.96 µg/g
Activity (Liver [17]): 153.84 µg/g
Activity (Kidney [18]): 76.92 µg/g
Activity [19]: 2.84 µg/g
Activity (Kidney [20]): 3.69 µg/g

CC1(C)SC(C(=O)O)C(C(=O)N[C@@H](CO)C(=O)O)S1 (some centres undefined)
Activity (Brain [1]): 2.39 µg/g
Activity (Brain [2]): 34.09 µg/g
Activity (Mus musculus): 31.5 g
Activity (Kidney [3]): 6.43 µg/g
Activity (Kidney [4]): 93.69 µg/g
Activity (Kidney [5]): 1.42 µg/g
Activity (Liver [6]): 1.37 µg/g
Activity (Femur): 14.7 µg/g
Activity (Kidney [7]): 28.1 µg/g
Activity [8]: 4.41 µg/g
Activity (Brain [9]): 0.78 µg/g
Activity (Liver [10]): 3.21 µg/g
Activity (Brain [11]): 68.08 µg/g
Activity (Brain [12]): 56.47 µg/g
Activity (Brain [13]): 1.05 µg/g
Activity (Liver [14]): 59.65 µg/g
Activity (Liver [15]): 3.73 µg/g
Activity (Liver [16]): 37 µg/g
Activity (Liver [17]): 153.39 µg/g
Activity (Kidney [18]): 75.89 µg/g
Activity [19]: 2.83 µg/g
Activity (Kidney [20]): 3.73 µg/g

CC1(C)SC(C(=O)O)C(C(=O)NCC(=O)O)S1 (centres undefined)
Activity (Brain [1]): 2.5 µg/g
Activity (Brain [2]): 34.31 µg/g
Activity (Mus musculus): 30.4 g
Activity (Kidney [3]): 6.68 µg/g
Activity (Kidney [4]): 94.4 µg/g
Activity (Kidney [5]): 1.31 µg/g
Activity (Liver [6]): 1.29 µg/g
Activity (Femur): 20.82 µg/g
Activity (Kidney [7]): 27.68 µg/g
Activity [8]: 4.53 µg/g
Activity (Brain [9]): 0.74 µg/g
Activity (Liver [10]): 3.29 µg/g
Activity (Brain [11]): 71.4 µg/g
Activity (Brain [12]): 57.03 µg/g
Activity (Brain [13]): 1.39 µg/g
Activity (Liver [14]): 60.01 µg/g
Activity (Liver [15]): 3.58 µg/g
Activity (Liver [16]): 36.35 µg/g
Activity (Liver [17]): 154.3 µg/g
Activity (Kidney [18]): 76.17 µg/g
Activity [19]: 2.07 µg/g
Activity (Kidney [20]): 3.62 µg/g

O=C([O-])C(S)C(S)C(=O)[O-].[Na+].[Na+] (centres undefined)
Activity (Kidney [3]): 6.23 µg/g
Activity (Femur): 14.31 µg/g
Ratio (Caco-2): 1.1
Activity [8]: 4.59 µg/g
Papp B→A at 2 h, 4000 µM [21]: 100 nm/s
Activity (Liver [10]): 4.75 µg/g
Activity (Brain [13]): 1.72 µg/g
Papp A→B at 2 h, 4000 µM [22]: 110 nm/s
Activity [19]: 1.79 µg/g

CC(C)(S)C(N)C(=O)O (racemic) [DL-PENICILLAMINE]
Activity (Kidney [3]): 7.24 µg/g
Activity (Femur): 14.99 µg/g
Ratio (Caco-2): 1.14
Activity [8]: 3.26 µg/g
Papp B→A at 2 h, 4000 µM [21]: 115 nm/s
Activity (Liver [10]): 3.52 µg/g
Activity (Brain [13]): 1.61 µg/g
Papp A→B at 2 h, 4000 µM [22]: 131 nm/s
Activity [19]: 1.94 µg/g

From ChEMBL document CHEMBL1681713, “Lead detoxification activities and ADMET hepatotoxicities of a class of novel 5-(1-carbonyl-L-amino-acid)-2,2-dimethyl-[1,3]dithiolane-4-carboxylic acids” (Bioorg Med Chem Lett, 2011)
